Test results from publication PMC5652008 (EBioMedicine, 2017).
Marks after values point to notes of the source that are not given here. One block for each compound: values may come before it. Square brackets hold non-standard residues; d marks the D form. Peptide text beside a SMILES is read from it. * marks the point of attachment. Succinyl(4-O-cholesteryl) = CC(C)CCC[C@@H](C)[C@H]1CC[C@H]2[C@@H]3CC=C4C[C@@H](OC(=O)CCC(=O)*)CC[C@]4(C)[C@H]3CC[C@]12C; Sta = CC(C)C[C@H](N)[C@@H](O)CC(=O)O; Palmitoyl = CCCCCCCCCCCCCCCC(=O)*

Assays:
[1] = Thermodynamic; assay type: physicochemical; details: phosphate buffer
Summary of the method: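 Equilibrium solubility measured in 0.05 M phosphate buffer, pH 6.5.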

[2] = biological target: T1, BACE1 (Homo sapiens, UniProt P56817); test: Cell-based Aβ lowering IC50 assay; details: for Aβ40 production inhibition in HEK293 APP cells: 16 h / overnight incubation
Summary of the method: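 Test compounds, free or Brain Shuttle-coupled, added in serial dilutions to HEK293 cells stably expressing wild-type human APP695, grown in Iscove's medium with 10% FBS to ~80% confluency. Construct dilution buffers served as control. Overnight at 37 °C, 5% CO2. Supernatant Aβ40 read by AlphaLISA: acceptor beads 1 h, then streptavidin donor beads 30 min, both at RT; emission at 615 nm. Compared with vehicle-treated cells; mean ± SEM.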

[3] = tested on: plasma Aβ; test: Plasma Aβ40 after single i.v. dose in mice; assay type: in vivo, C57BL/6 J mice; details: 5 h post dose
Summary of the method: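 Nine-week-old female mice received one i.v. injection of test compound at 0.003–3 mg/kg, with the buffer alone as vehicle control; three animals per group. Under anaesthesia, blood was collected into EDTA tubes, spun 8 min at 1600 × g, and plasma diluted 1:10 in 0.2% diethanolamine before solid-phase extraction.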

[4] = tested on: Aβ production in human stem-cell derived neurons; test: Human neural stem cell-based Aβ40 inhibition assay; details: 48 h incubation
Summary of the method: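 Neurons differentiated from SB-AD3 human iPSCs (healthy adult donor fibroblasts) via embryoid bodies and dual SMAD inhibition. Doses 0.128–10,000 nM (three independent differentiations) or 0.001024–80 nM (one differentiation), two technical replicates per dose. Vehicle was histidine/NaCl/1.3 mM hydroxypropyl-β-cyclodextrin for peptides and DMSO for small molecules. Aβ40 read by AlphaLISA at 615 nm, compared with vehicle-treated cells; means ± SEM.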

[5] = biological target: T1, BACE1; test: SPR binding assay on immobilized BACE1
Summary of the method: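 SPR at 18 °C in the immobilization buffer. Peptide titrations used 2-fold dilution steps, run either as single-cycle kinetics (5 concentrations) or multi-cycle kinetics (10 concentrations). Two protein surfaces and an activated/deactivated CM5 reference surface were measured in parallel on one sensor.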

[6] = pH 6.5, Solubility pH 6.5, Table 1, phosphate buffer 0.05 M

T1 sequence (P56817 46-501): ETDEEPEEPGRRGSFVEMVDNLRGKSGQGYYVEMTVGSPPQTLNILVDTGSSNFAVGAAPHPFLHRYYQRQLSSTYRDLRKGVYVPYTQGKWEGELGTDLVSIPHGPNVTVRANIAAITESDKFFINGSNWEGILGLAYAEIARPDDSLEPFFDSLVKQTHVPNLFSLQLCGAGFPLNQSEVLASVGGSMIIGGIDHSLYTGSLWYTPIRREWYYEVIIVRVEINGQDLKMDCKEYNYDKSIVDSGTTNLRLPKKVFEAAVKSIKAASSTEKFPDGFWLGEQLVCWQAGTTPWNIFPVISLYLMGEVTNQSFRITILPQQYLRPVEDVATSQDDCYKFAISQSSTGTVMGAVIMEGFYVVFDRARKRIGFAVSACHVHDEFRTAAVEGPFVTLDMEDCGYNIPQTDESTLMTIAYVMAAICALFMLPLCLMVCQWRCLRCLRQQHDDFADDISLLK

- Aβ40 production inhibition in HEK293 APP cells [2]: blocked production of Aβ40
Compound: CC[C@H](C)[C@H](NC(=O)[C@H](Cc1ccccc1)NC(=O)[C@H](Cc1ccc(O)cc1)NC(=O)[C@@H]1CCCN1C(=O)[C@H](Cc1ccc(O)cc1)NC(=O)CNC(=O)CNC(=O)CN)C(=O)N1CCC[C@H]1C(=O)N[C@H](CCCCN)C(=O)NCC(=O)N[C@H](CCCCN)C(=O)NCC(=O)N[C@@H](CCC(=O)O)C(=O)N[C@H](C(=O)N[C@@H](CC(N)=O)C(=O)N[C@@H](CC(C)C)[C@@H](O)CC(=O)N[C@H](C(=O)N[C@@H](C)C(=O)N[C@@H](CCC(=O)O)C(=O)N1CCC[C@@H]1C(=O)N[C@@H](CCCCNC(=O)CCC(=O)O[C@H]1CC[C@@]2(C)C(=CC[C@H]3[C@@H]4CC[C@H]([C@H](C)CCCC(C)C)[C@@]4(C)CC[C@@H]32)C1)C(N)=O)C(C)C)C(C)C [Pep#14, Gly-Gly-Gly-Tyr-Pro-Tyr-Phe-Ile-Pro-DLys-Gly-DLys-Gly-Glu-Val-Asn-Sta-Val-Ala-Glu-DPro-Lys(Chol'ester’)-NH2] (H-GGGYPYFIP[dK]G[dK]GEVN[Sta]VAE[dP]K(Succinyl(4-O-cholesteryl))-NH2; N-terminus assumed)
- Plasma Aβ40 inhibition ([3]; 0.003-3 mg/kg i.v., uncoupled peptides): Dose-dependent inhibition
- Plasma Aβ level reduction ([3]; 3 mg/kg i.v., uncoupled peptide): 51%
- Aβ production inhibition in human stem-cell derived neurons [4]: able to reduce the Aβ production

- Aβ40 production inhibition in HEK293 APP cells [2]: blocked production of Aβ40
Compound: CC[C@H](C)[C@H](NC(=O)[C@H](Cc1ccccc1)NC(=O)[C@H](Cc1ccc(O)cc1)NC(=O)[C@@H]1CCCN1C(=O)[C@H](Cc1ccc(O)cc1)NC(=O)CNC(=O)CNC(=O)CN)C(=O)N1CCC[C@H]1C(=O)N[C@H](CCCCN)C(=O)NCC(=O)N[C@H](CCCCN)C(=O)NCC(=O)N[C@@H](CCC(=O)O)C(=O)N[C@H](C(=O)N[C@@H](CC(N)=O)C(=O)N[C@@H](CC(C)C)[C@@H](O)CC(=O)N[C@H](C(=O)N[C@@H](C)C(=O)N[C@@H](CCC(=O)O)C(=O)N1CCC[C@@H]1C(N)=O)C(C)C)C(C)C [Pep#16, Gly-Gly-Gly-Tyr-Pro-Tyr-Phe-Ile-Pro-DLys-Gly-DLys-Gly-Glu-Val-Asn-Sta-Val-Ala-Glu-DPro-NH2] (H-GGGYPYFIP[dK]G[dK]GEVN[Sta]VAE[dP]-NH2; N-terminus assumed)
- Aβ production inhibition in human stem-cell derived neurons [4]: able to reduce the Aβ production

- solubility thermodynamic [1, 6]: < 1 µg/mL
Compound: CC[C@H](C)[C@H](NC(=O)[C@H](Cc1ccccc1)NC(=O)[C@H](Cc1ccc(O)cc1)NC(=O)[C@@H]1CCCN1C(=O)[C@@H](N)Cc1ccc(O)cc1)C(=O)N1CCC[C@H]1C(=O)N[C@@H](CC(C)C)C(=O)NCC(=O)NCC(=O)NCC(=O)N[C@@H](CCC(=O)O)C(=O)N[C@H](C(=O)N[C@@H](CC(N)=O)C(=O)N[C@@H](CC(C)C)[C@@H](O)CC(=O)N[C@H](C(=O)N[C@@H](C)C(=O)N[C@@H](CCC(=O)O)C(=O)N1CCC[C@@H]1C(=O)N[C@@H](CCCCNC(=O)CCC(=O)O[C@H]1CC[C@@]2(C)C(=CC[C@H]3[C@@H]4CC[C@H]([C@H](C)CCCC(C)C)[C@@]4(C)CC[C@@H]32)C1)C(N)=O)C(C)C)C(C)C [Pep#7, Tyr-Pro-Tyr-Phe-Ile-Pro-Leu-Gly-Gly-Gly-Glu-Val-Asn-Sta-Val-Ala-Glu-DPro-Lys(Chol'ester’)-NH2]

- solubility thermodynamic [1, 6]: > 718 µg/mL
Compound: CC[C@H](C)[C@H](NC(=O)[C@H](Cc1ccccc1)NC(=O)[C@H](Cc1ccc(O)cc1)NC(=O)[C@@H]1CCCN1C(=O)[C@@H](N)Cc1ccc(O)cc1)C(=O)N1CCC[C@H]1C(=O)N[C@H](CCCCN)C(=O)NCC(=O)N[C@H](CCCCN)C(=O)NCC(=O)N[C@@H](CCC(=O)O)C(=O)N[C@H](C(=O)N[C@@H](CC(N)=O)C(=O)N[C@@H](CC(C)C)[C@@H](O)CC(=O)N[C@H](C(=O)N[C@@H](C)C(=O)N[C@@H](CCC(=O)O)C(=O)N1CCC[C@@H]1C(=O)N[C@@H](CCCCNC(=O)CCC(=O)O[C@H]1CC[C@@]2(C)C(=CC[C@H]3[C@@H]4CC[C@H]([C@H](C)CCCC(C)C)[C@@]4(C)CC[C@@H]32)C1)C(N)=O)C(C)C)C(C)C [Pep#9, Tyr-Pro-Tyr-Phe-Ile-Pro-DLys-Gly-DLys-Gly-Glu-Val-Asn-Sta-Val-Ala-Glu-DPro-Lys(Chol'ester’)-NH2]

- IC50 [2]: > 40000 nM
Compound: CC[C@H](C)[C@H](NC(=O)[C@H](Cc1ccccc1)NC(=O)[C@H](Cc1ccc(O)cc1)NC(=O)[C@@H]1CCCN1C(=O)[C@H](Cc1ccc(O)cc1)NC(C)=O)C(=O)N1CCC[C@H]1C(=O)N[C@@H](CC(C)C)C(N)=O [Pep#5, Ac-Tyr-Pro-Tyr-Phe-Ile-Pro-Leu-NH2]

- kon ([5]; BACE1 surface, 18 °C, pH 4.5): 1.1–1.3·10^5 1/Ms
- Selectivity for BACE1 ([5]; ratio KD(BACE2)/KD(BACE1)): > 15 ^a
Compound: CC[C@H](C)[C@H](NC(=O)[C@H](Cc1ccccc1)NC(=O)[C@H](Cc1ccc(O)cc1)NC(=O)[C@@H]1CCCN1C(=O)[C@@H](N)Cc1ccc(O)cc1)C(=O)N1CCC[C@H]1C(=O)N[C@H](CCCCN)C(=O)NCC(=O)N[C@H](CCCCN)C(=O)NCC(=O)N[C@@H](CCC(=O)O)C(=O)N[C@H](C(=O)N[C@@H](CC(N)=O)C(=O)N[C@@H](CC(C)C)[C@@H](O)CC(=O)N[C@H](C(=O)N[C@@H](C)C(=O)N[C@@H](CCC(=O)O)C(=O)N1CCC[C@@H]1C(N)=O)C(C)C)C(C)C [Pep#12, Tyr-Pro-Tyr-Phe-Ile-Pro-DLys-Gly-DLys-Gly-Glu-Val-Asn-Sta-Val-Ala-Glu-DPro-NH2]

Second part, the compound before the results:

Compound: CC(C)CCC[C@@H](C)[C@H]1CC[C@H]2[C@@H]3CC=C4C[C@@H](OC(=O)CCC(=O)NCCCC[C@H](NC(=O)[C@H]5CCCN5C(=O)[C@H](CCC(=O)O)NC(=O)[C@H](C)NC(=O)[C@@H](NC(=O)C[C@H](O)[C@H](CC(C)C)NC(=O)[C@H](CC(N)=O)NC(=O)[C@@H](NC(=O)[C@@H](N)CCC(=O)O)C(C)C)C(C)C)C(N)=O)CC[C@]4(C)[C@H]3CC[C@]12C [Pep#3, Glu-Val-Asn-Sta-Val-Ala-Glu-DPro-Lys(ε-Chol'ester’)-NH2] (H-EVN[Sta]VAE[dP]K(Succinyl(4-O-cholesteryl))-NH2; N-terminus assumed)
- solubility thermodynamic ([1]; pH 6.5): > 3000 µg/mL
- IC50 [2]: 0.4 nM

Compound: Ac-YPYFLPISAK-NH2 [Pep#6, Ac-Tyr-Pro-Tyr-Phe-Leu-Pro-Ile-Ser-Ala-Lys-NH2, reference compound]
- IC50 [2]: > 40000 nM

Compound: CCCCCCCCCCCCCCCC(=O)NCCCC[C@H](NC(=O)[C@H]1CCCN1C(=O)[C@H](CCC(=O)O)NC(=O)[C@H](C)NC(=O)[C@@H](NC(=O)C[C@H](O)[C@H](CC(C)C)NC(=O)[C@H](CC(N)=O)NC(=O)[C@@H](NC(=O)[C@@H](N)CCC(=O)O)C(C)C)C(C)C)C(N)=O [Pep#4, Glu-Val-Asn-Sta-Val-Ala-Glu-DPro-Lys(ε-Palmitoyl)-NH2] (H-EVN[Sta]VAE[dP]K(Palmitoyl)-NH2; N-terminus assumed)
- solubility thermodynamic ([1]; pH 6.5): < 1 µg/mL
- IC50 [2]: 6 nM

Compound: CC[C@H](C)[C@H](NC(=O)[C@H](Cc1ccccc1)NC(=O)[C@H](Cc1ccc(O)cc1)NC(=O)[C@@H]1CCCN1C(=O)[C@@H](N)Cc1ccc(O)cc1)C(=O)N1CCC[C@H]1C(=O)N[C@@H](C)C(=O)NCC(=O)N[C@H](CCCCN)C(=O)NCC(=O)N[C@@H](CCC(=O)O)C(=O)N[C@H](C(=O)N[C@@H](CC(N)=O)C(=O)N[C@@H](CC(C)C)[C@@H](O)CC(=O)N[C@H](C(=O)N[C@@H](C)C(=O)N[C@@H](CCC(=O)O)C(=O)N1CCC[C@@H]1C(=O)N[C@@H](CCCCNC(=O)CCC(=O)O[C@H]1CC[C@@]2(C)C(=CC[C@H]3[C@@H]4CC[C@H]([C@H](C)CCCC(C)C)[C@@]4(C)CC[C@@H]32)C1)C(N)=O)C(C)C)C(C)C [Pep#10, Tyr-Pro-Tyr-Phe-Ile-Pro-Ala-Gly-DLys-Gly-Glu-Val-Asn-Sta-Val-Ala-Glu-DPro-Lys(Chol'ester’)-NH2] (H-YPYFIPAG[dK]GEVN[Sta]VAE[dP]K(Succinyl(4-O-cholesteryl))-NH2; N-terminus assumed)
- solubility thermodynamic ([1]; pH 6.5): > 2450 µg/mL

Compound: CC(C)C[C@H](NC(=O)[C@H](CC(N)=O)NC(=O)[C@@H](NC(=O)[C@@H](N)CCC(=O)O)C(C)C)[C@@H](O)CC(=O)N[C@H](C(=O)N[C@@H](C)C(=O)N[C@@H](CCC(=O)O)C(=O)N1CCC[C@@H]1C(=O)N[C@@H](CCCCN)C(N)=O)C(C)C [Pep#2, Glu-Val-Asn-Sta-Val-Ala-Glu-DPro-Lys-NH2] (H-EVN[Sta]VAE[dP]K-NH2; N-terminus assumed)
- IC50 [2]: > 40000 nM
